Assay results taken from ChEMBL document CHEMBL4689842, “EUbOPEN Chemogenomics Library wave 1” (2021).
Where “and” joins values, the source holds several entries; their conditions need not be identical. Equal values may be shown once.

System: HEK-293T
Experiment: Multiplex assay against HEK293T;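 as to Population Tubulin-Different-Phenotype (%): share of the cells with healthy nuclei that show this phenotype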
Format: toxicity, cell-based
Conditions: human
Procedure, shortened: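 At seeding, live cells were stained with Hoechst33342, BioTracker Green Microtubule Cytoskeleton Dye, MitoTracker Red and Annexin V Alexa Fluor 680. After compound addition they were imaged on a CQ1 microscope at 37°C and 5% CO2, and CellPathfinder machine-learning gating sorted them into Hoechst high-intensity objects or normal cells, with normal cells further split into healthy, pyknosed or fragmented nuclei and pyknosed cells into mitotic or apoptotic. Tubulin, mitochondrial-mass and membrane-permeability phenotypes are given as per cents of cells with healthy nuclei.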

[1] = 12 h, 1 µM, compound concentration 1 uM, replicate 1
[2] = 12 h, 1 µM, compound concentration 1 uM, replicate 2
[3] = 12 h, 10 µM, compound concentration 10 uM, replicate 1
[4] = 12 h, 10 µM, compound concentration 10 uM, replicate 2
[5] = 24 h, 1 µM, compound concentration 1 uM, replicate 1
[6] = 24 h, 1 µM, compound concentration 1 uM, replicate 2
[7] = 24 h, 10 µM, compound concentration 10 uM, replicate 1
[8] = 24 h, 10 µM, compound concentration 10 uM, replicate 2
[9] = 48 h, 1 µM, compound concentration 1 uM, replicate 1
[10] = 48 h, 1 µM, compound concentration 1 uM, replicate 2
[11] = 48 h, 10 µM, compound concentration 10 uM, replicate 1
[12] = 48 h, 10 µM, compound concentration 10 uM, replicate 2

Structure (SMILES): CN1CCCC(n2nc(Cc3ccc(Cl)cc3)c3ccccc3c2=O)CC1.Cl (stereo not drawn) [AZELASTINE HYDROCHLORIDE]
- Population Apoptotic (%) [1]: 50%
- Population Fragmented Nuclei (%) [1]: 8%
- Population Healthy Nuclei (%) [1]: 42%
- Population Hoechst High Intensity Objects (%) [1]: 9%
- Population Membrane Permeable-Phenotype (%) [1]: 3%
- Population Mitochondria Different-Phenotype (%) [1]: 94%
- Population Mitotic Cells (%) [1]: 49%
- Population Normal (%) [1]: 90%
- Population Pyknosed Nuclei (%) [1]: 50%
- Population Tubulin-Different-Phenotype (%) [1]: 84%
- Total Cell Count [1]: 333
- Population Apoptotic (%) [2]: 40%
- Population Fragmented Nuclei (%) [2]: 6%
- Population Healthy Nuclei (%) [2]: 24%
- Population Hoechst High Intensity Objects (%) [2]: 5%
- Population Membrane Permeable-Phenotype (%) [2]: 4%
- Population Mitochondria Different-Phenotype (%) [2]: 61%
- Population Mitotic Cells (%) [2]: 59%
- Population Normal (%) [2]: 94%
- Population Pyknosed Nuclei (%) [2]: 69%
- Population Tubulin-Different-Phenotype (%) [2]: 68%
- Total Cell Count [2]: 190
- Population Apoptotic (%) [3]: 82%
- Population Fragmented Nuclei (%) [3]: 11%
- Population Healthy Nuclei (%) [3]: 16%
- Population Hoechst High Intensity Objects (%) [3]: 19%
- Population Membrane Permeable-Phenotype (%) [3]: 2%
- Population Mitochondria Different-Phenotype (%) [3]: 100%
- Population Mitotic Cells (%) [3]: 17%
- Population Normal (%) [3]: 80%
- Population Pyknosed Nuclei (%) [3]: 72%
- Population Tubulin-Different-Phenotype (%) [3]: 78%
- Total Cell Count [3]: 289
- Population Apoptotic (%) [4]: 89%
- Population Fragmented Nuclei (%) [4]: 5%
- Population Healthy Nuclei (%) [4]: 23%
- Population Hoechst High Intensity Objects (%) [4]: 4%
- Population Membrane Permeable-Phenotype (%) [4]: 3%
- Population Mitochondria Different-Phenotype (%) [4]: 98%
- Population Mitotic Cells (%) [4]: 10%
- Population Normal (%) [4]: 95%
- Population Pyknosed Nuclei (%) [4]: 70%
- Population Tubulin-Different-Phenotype (%) [4]: 56%
- Total Cell Count [4]: 231
- Population Apoptotic (%) [5]: 56%
- Population Fragmented Nuclei (%) [5]: 8%
- Population Healthy Nuclei (%) [5]: 37%
- Population Hoechst High Intensity Objects (%) [5]: 11%
- Population Membrane Permeable-Phenotype (%) [5]: 3%
- Population Mitochondria Different-Phenotype (%) [5]: 92%
- Population Mitotic Cells (%) [5]: 43%
- Population Normal (%) [5]: 88%
- Population Pyknosed Nuclei (%) [5]: 54%
- Population Tubulin-Different-Phenotype (%) [5]: 83%
- Total Cell Count [5]: 353
- Population Apoptotic (%) [6]: 50%
- Population Fragmented Nuclei (%) [6]: 7%
- Population Healthy Nuclei (%) [6]: 49%
- Population Hoechst High Intensity Objects (%) [6]: 4%
- Population Membrane Permeable-Phenotype (%) [6]: 5%
- Population Mitochondria Different-Phenotype (%) [6]: 66%
- Population Mitotic Cells (%) [6]: 50%
- Population Normal (%) [6]: 95%
- Population Pyknosed Nuclei (%) [6]: 43%
- Population Tubulin-Different-Phenotype (%) [6]: 74%
- Total Cell Count [6]: 223
- Population Apoptotic (%) [7]: 82%
- Population Fragmented Nuclei (%) [7]: 13%
- Population Healthy Nuclei (%) [7]: 13%
- Population Hoechst High Intensity Objects (%) [7]: 19%
- Population Membrane Permeable-Phenotype (%) [7]: 0%
- Population Mitotic Cells (%) [7]: 17%
- Population Normal (%) [7]: 80%
- Population Pyknosed Nuclei (%) [7]: 72%
- Population Tubulin-Different-Phenotype (%) [7]: 59%
- Total Cell Count [7]: 289
- Population Apoptotic (%) [8]: 93%
- Population Fragmented Nuclei (%) [8]: 8%
- Population Healthy Nuclei (%) [8]: 33%
- Population Hoechst High Intensity Objects (%) [8]: 7%
- Population Membrane Permeable-Phenotype (%) [8]: 4%
- Population Mitochondria Different-Phenotype (%) [8]: 100%
- Population Mitotic Cells (%) [8]: 6%
- Population Normal (%) [8]: 92%
- Population Pyknosed Nuclei (%) [8]: 58%
- Population Tubulin-Different-Phenotype (%) [8]: 38%
- Total Cell Count [8]: 230
- Population Apoptotic (%) [9]: 49%
- Population Fragmented Nuclei (%) [9]: 14%
- Population Healthy Nuclei (%) [9]: 42%
- Population Hoechst High Intensity Objects (%) [9]: 14%
- Population Membrane Permeable-Phenotype (%) [9]: 3%
- Population Mitochondria Different-Phenotype (%) [9]: 72%
- Population Mitotic Cells (%) [9]: 50%
- Population Normal (%) [9]: 85%
- Population Pyknosed Nuclei (%) [9]: 42%
- Population Tubulin-Different-Phenotype (%) [9]: 70%
- Total Cell Count [9]: 404
- Population Apoptotic (%) [10]: 47%
- Population Fragmented Nuclei (%) [10]: 7%
- Population Healthy Nuclei (%) [10]: 65%
- Population Hoechst High Intensity Objects (%) [10]: 5%
- Population Membrane Permeable-Phenotype (%) [10]: 6%
- Population Mitochondria Different-Phenotype (%) [10]: 48%
- Population Mitotic Cells (%) [10]: 52%
- Population Normal (%) [10]: 94%
- Population Pyknosed Nuclei (%) [10]: 26%
- Population Tubulin-Different-Phenotype (%) [10]: 71%
- Total Cell Count [10]: 324
- Population Apoptotic (%) [11]: 79%
- Population Fragmented Nuclei (%) [11]: 20%
- Population Healthy Nuclei (%) [11]: 6%
- Population Hoechst High Intensity Objects (%) [11]: 27%
- Population Membrane Permeable-Phenotype (%) [11]: 0%
- Population Mitochondria Different-Phenotype (%) [11]: 100%
- Population Mitotic Cells (%) [11]: 20%
- Population Normal (%) [11]: 72%
- Population Pyknosed Nuclei (%) [11]: 73%
- Population Tubulin-Different-Phenotype (%) [11]: 38%
- Total Cell Count [11]: 297
- Population Apoptotic (%) [12]: 89%
- Population Fragmented Nuclei (%) [12]: 8%
- Population Healthy Nuclei (%) [12]: 57%
- Population Hoechst High Intensity Objects (%) [12]: 18%
- Population Mitochondria Different-Phenotype (%) [12]: 99%
- Population Mitotic Cells (%) [12]: 10%
- Population Normal (%) [12]: 81%
- Population Pyknosed Nuclei (%) [12]: 34%
- Population Tubulin-Different-Phenotype (%) [12]: 15%
- Total Cell Count [12]: 231

Structure (SMILES): CNCc1ccccc1-c1csc([C@H](C)Nc2nc(C)nc3cc(OC)c(OC)cc23)c1 [BAY-294]
- Population Apoptotic (%) [3]: 83% and 29% and 42%
- Population Fragmented Nuclei (%) [3]: 16% and 15% and 12%
- Population Hoechst High Intensity Objects (%) [3]: 19% and 16% and 22%
- Population Normal (%) [3]: 80% and 83% and 77%
- Population Pyknosed Nuclei (%) [3]: 82% and 39% and 67%
- Population Tubulin-Different-Phenotype (%) [3]: 50% and 90% and 54%
- Total Cell Count [3]: 623 and 618
- Population Mitochondria Different-Phenotype (%) [4]: 86% and 88% and 34%
- Population Normal (%) [4]: 88% and 95% and 96%
- Population Tubulin-Different-Phenotype (%) [4]: 71% and 72% and 98%
- Total Cell Count [4]: 864 and 1201
- Population Apoptotic (%) [7]: 71% and 57% and 28%
- Population Fragmented Nuclei (%) [7]: 22% and 24% and 13%
- Population Hoechst High Intensity Objects (%) [7]: 14% and 18% and 13%
- Population Mitotic Cells (%) [7]: 28% and 42% and 72%
- Population Normal (%) [7]: 85% and 81% and 86%
- Population Pyknosed Nuclei (%) [7]: 77% and 61% and 26%
- Total Cell Count [7]: 631 and 647
- Population Fragmented Nuclei (%) [8]: 8% and 5% and 12%
- Population Membrane Permeable-Phenotype (%) [8]: 11% and 30%
- Population Normal (%) [8]: 87% and 92% and 96%
- Population Tubulin-Different-Phenotype (%) [8]: 49% and 76% and 94%
- Total Cell Count [8]: 903 and 1682
- Population Apoptotic (%) [11]: 79%
- Population Fragmented Nuclei (%) [11]: 31%
- Population Healthy Nuclei (%) [11]: 0%
- Population Hoechst High Intensity Objects (%) [11]: 18%
- Population Membrane Permeable-Phenotype (%) [11]: 0%
- Population Mitochondria Different-Phenotype (%) [11]: 100%
- Population Mitotic Cells (%) [11]: 20%
- Population Normal (%) [11]: 81%
- Population Pyknosed Nuclei (%) [11]: 68%
- Population Tubulin-Different-Phenotype (%) [11]: 100%
- Population Apoptotic (%) [12]: 96%
- Population Fragmented Nuclei (%) [12]: 17%
- Population Healthy Nuclei (%) [12]: 33%
- Population Hoechst High Intensity Objects (%) [12]: 6%
- Population Membrane Permeable-Phenotype (%) [12]: 6%
- Population Mitochondria Different-Phenotype (%) [12]: 87%
- Population Mitotic Cells (%) [12]: 3%
- Population Normal (%) [12]: 93%
- Population Pyknosed Nuclei (%) [12]: 49%
- Population Tubulin-Different-Phenotype (%) [12]: 96%
